Measurements collected from several papers.
pIC50, pKd: −log10 of the molar value.
Target: Vascular endothelial growth factor receptor 1 (FLT1, Homo sapiens, UniProt P17948)
One construct used (P17948 827-1158, limits assumed): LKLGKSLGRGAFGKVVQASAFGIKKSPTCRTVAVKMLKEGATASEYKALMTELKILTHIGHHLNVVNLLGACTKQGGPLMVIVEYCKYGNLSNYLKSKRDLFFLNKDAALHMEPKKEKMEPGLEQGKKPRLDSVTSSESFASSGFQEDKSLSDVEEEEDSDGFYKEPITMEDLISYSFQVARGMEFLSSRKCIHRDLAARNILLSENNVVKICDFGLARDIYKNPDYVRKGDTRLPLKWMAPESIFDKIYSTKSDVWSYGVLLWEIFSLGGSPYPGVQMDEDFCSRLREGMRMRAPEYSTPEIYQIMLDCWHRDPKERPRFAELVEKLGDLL

`C=CC(=O)Nc1cccc(CN2C(=O)N(c3c(Cl)c(OC)cc(OC)c3Cl)Cc3cnc(NCCCCN(CC)CC)nc32)c1` has a pKd of 7.49 (binding, competition with immobilised ligand).
The pIC50 of `CC(C)(C)n1nc(-c2cnc3cc(OC4CC4)ccc3c2)c(C(N)=O)c1N` is reported as < 5.00 (cell-free assay).
The pKd of `Cc1cnc(-c2ccc(-c3ccc(NC(=O)Nc4c(F)cc(F)cc4F)cc3F)c3c2C(=O)NC3)[nH]1` is reported as 7.89 (binding, competition with immobilised ligand).
`CNC(=O)c1cc2c(Oc3ccc(NC(=O)C4(C(=O)Nc5ccc(F)cc5)CC4)cc3)ccnc2cc1OC` gave a pIC50 of 7.89 (enzyme activity, inhibitor, radiometric).
With `Cc1ccc(NC(=O)c2ccc(C)c(C(F)(F)F)c2)cc1C#Cc1nn(C2CCC(O)CC2)c2ncnc(N)c12` (centres unmarked) the pIC50 was 7.82 (enzyme activity, inhibitor, radiometric).
`COc1ccc2c(Oc3ccc4c(C(=O)Nc5ccccc5N)cccc4c3)ccnc2c1` gave a pIC50 of 8.10 (enzyme activity, inhibitor).
For `CC(C)(C)n1nc(-c2ccc3nc(OC4CC4)ccc3c2)c(C(N)=O)c1N`, the pIC50 was 5.08 (cell-free assay).
`Cc1ccc(C(=O)Nc2ccc(Oc3cc4cnn(C)c4cc3-c3cn[nH]c3)c(F)c2)c(=O)n1-c1ccc(F)cc1` has a pIC50 of < 6.00 (enzyme activity in cells, inhibitor).
